From ChEMBL document CHEMBL1123762, “Synthesis and antiviral evaluation of carbocyclic analogues of 2-amino-6-substituted-purine 3'-deoxyribofuranosides” (1987)
Converted amounts (≈) assume the structure as drawn. “And” between values parts separate entries of the source, which are not always exact repeats. Equal entries are not always repeated.

Experiments:
Assay type in all cases: functional
[1] = test system: unidentified influenza virus; experiment: Antiviral activity against the influenza Ao/PR/8/34 virus strain
How it was run: (§1)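 Cytopathic effect (CPE) inhibition in cell monolayers. Host cells: HSV-1 strain 377 (TK+) and HSV-2 strain MS (TK+) in Vero cells; HSV-1 strain HF (TK−) in H.Ep.-2 cells; influenza A0/PR/8/34 in Madin-Darby canine kidney cells. MIC50 is the concentration giving 50% inhibition of virus-induced CPE. ara-A was run as the positive control in the HSV tests.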

[2] = test system: unidentified influenza virus; experiment: Antiviral activity is expressed as virus rating (VR) against the influenza Ao/PR/8/34 virus strain
How it was run: (§2)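 Virus rating (VR) from CPE inhibition in monolayers: HSV-1 377 and HSV-2 MS in Vero cells, HSV-1 HF in H.Ep.-2 cells, influenza A0/PR/8/34 in MDCK cells. A VR of 1.0 or more means definite, significant activity. A VR of 0.5–0.9 means marginal to moderate activity. A VR below 0.5 usually means no significant activity.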

Human alphaherpesvirus 1 [3] = experiment: Antiviral activity is expressed as virus rating (VR) against the HSV-1 377 strain; how it was run: as §2
Human alphaherpesvirus 1 [4] = experiment: Antiviral activity is expressed as virus rating (VR) against the HSV-1 HF strain; how it was run: as §2
Human alphaherpesvirus 1 [5] = experiment: Antiviral activity against the HSV-1 HF strain from monolayers of human epidermoid carcinoma (H.Ep.-2) cells; how it was run: as §1
Human alphaherpesvirus 1 [6] = experiment: Antiviral activity against the HSV-1 377 strain from monolayers of vero cells; how it was run: as §1
[7] = Ratio measured as the VR of C-3''-deoxyribofuranoside to the VR at a MIC of 3 ug/mL
[8] = Ratio measured as the VR of C-3''-deoxyribofuranoside to the VR at a MIC of 14 ug/mL
[9] = Ratio measured as the VR of C-3''-deoxyribofuranoside to the VR at a MIC of 54 ug/mL
[10] = Ratio measured as the VR of C-3''-deoxyribofuranoside to the VR at a MIC of 15 ug/mL
[11] = Ratio measured as the VR of C-3''-deoxyribofuranoside to the VR at a MIC of 18 ug/mL
[12] = Ratio measured as the VR of C-3''-deoxyribofuranoside to the VR at a MIC of 56 ug/mL
[13] = Ratio measured as the VR of C-3''-deoxyribofuranoside to the VR at a MIC of 6 ug/mL
[14] = Ratio measured as the VR of C-3''-deoxyribofuranoside to the VR at a MIC of 34 ug/mL

Row | Compound | MIC50 [1] [µg/mL] | VR [2] | VR (Human alphaherpesvirus 1 [3]) | VR (Human alphaherpesvirus 1 [4]) | MIC50 (Human alphaherpesvirus 1 [5]) [µg/mL] | further results
1 | Nc1nc(N)c2nnn(C3CC(CO)CC3O)c2n1 (configuration not stated) | 200 (≈ 754 µM) | 1.3 | – | – | – | –
2 | Nc1nc(O)c2ncn(C3CC(CO)CC3O)c2n1 (configuration not stated) | 260 (≈ 980 µM) | 1.3 | 2.6 and 3.1 and 1.9 | 0 | – | –
3 | Nc1nc(Cl)c2ncn([C@@H]3C[C@H](CO)C[C@H]3O)c2n1 | > 284 | 0.5 | 0.1 | 1.5 | 190 (≈ 670 µM) | –
4 | Nc1nc2c(ncn2COCCO)c(=O)[nH]1 [ACYCLOVIR] | – | – | 5.7 | 0 | – | MIC50 (Human alphaherpesvirus 1 [6]; Human alphaherpesvirus 1, read-out: MIC50): 3 µg/mL (≈ 13.3 µM); Ratio [7]: 0.33
5 | NC(=O)c1ncn([C@@H]2O[C@H](CO)[C@@H](O)[C@H]2O)n1 [RIBAVIRIN] | – | 2.6 and 2.9 | – | – | – | Ratio [8]: 0.45; Ratio [9]: 0.19
6 | Nc1ncnc2c1ncn2[C@@H]1O[C@H](CO)[C@@H](O)[C@@H]1O [VIDARABINE] | – | – | 2 and 2.1 | 2.4 | 6 (≈ 22.5 µM) | MIC50 (Human alphaherpesvirus 1 [6]): 15 µg/mL and 18 µg/mL and 34 µg/mL; Ratio [10]: 1.3; Ratio [11]: 1.5; Ratio [12]: 1.44; Ratio [13]: 0.63; Ratio [14]: 0.95
